One series has as its system L02. Description: Inhibition of cellular glucose output in dexamethasone-induced insulin resistant human L02 cells assessed as insulin-stimulated glucose uptake at 10 uM preincubated for 24 hrs followed by insulin stimulation measured after 24 hrs by glucose oxidase method (reference value: 4.5 +/- 0.7%). Format: functional. Details: scale not given: the % may be the effect or the level left.

For another series, the system named is 3T3-L1. As to the kind of experiment: Induction of insulin-stimulated 2-NBDG uptake in TNF-alpha-induced insulin resistant mouse 3T3L1 cells at 10 uM preincubated for 48 hrs followed by 2-NBDG addition measured after 30 mins in presence of insulin by fluorescence assay. Format: functional, cell-based. Summed up: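 Day-8 differentiated 3T3-L1 adipocytes received TNF-α (4 ng/mL) daily for 4 days. They were pretreated in triplicate for 48 h (C-PTIO 20 μM where indicated), then given 100 μM 2-NBDG at 37 °C for 30 min in the dark, with or without insulin. After KRP washes, fluorescence was read at Ex/Em 485/515 nm. Three experiments, mean ± SD.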

Series [1] deals with T1, Aquaporin-2 (Homo sapiens, UniProt P41181).
T1 sequence (P41181 whole entry): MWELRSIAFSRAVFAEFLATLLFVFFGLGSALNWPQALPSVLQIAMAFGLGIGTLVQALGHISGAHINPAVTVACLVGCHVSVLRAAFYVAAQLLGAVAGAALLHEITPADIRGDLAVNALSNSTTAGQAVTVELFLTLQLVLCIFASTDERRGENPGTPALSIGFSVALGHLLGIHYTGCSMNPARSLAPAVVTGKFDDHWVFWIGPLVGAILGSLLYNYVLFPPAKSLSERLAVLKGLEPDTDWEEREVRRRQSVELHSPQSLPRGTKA
As to the kind of experiment: Induction of membrane translocation of biotinylated human AQP2 expressed in rat IMCD cells at 100 uM after 30 mins by FITC-staining based confocal fluorescence microscopic analysis. Format: cell-based. The settings on record: 0.5 h. Summed up:
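Primary SD rat IMCD cells, day 5, were transfected with a human AQP2 plasmid (5 h, serum-free) and cultured 48 h. They were treated for 30 min, with 0.1% DMSO as vehicle and forskolin 100 μM as reference. Cells were fixed in paraformaldehyde, permeabilized with Triton X-100 and quenched with H2O2/methanol. They were stained with FITC-anti-AQP2 and imaged by confocal microscopy.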

Series [2] deals with T1, Aquaporin-2. As to the kind of experiment: Induction of membrane translocation of biotinylated human AQP2 expressed in rat IMCD cells at 100 uM after 30 mins by Western blot analysis. Format: cell-based. The settings on record: 0.5 h. A digest of the protocol: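 Human AQP2-transfected primary rat IMCD cells were treated for 30 min. Surface proteins were biotinylated with sulfo-NHS-LC-biotin (3 mg/mL, 60 min, 4 °C), then cells lysed in 1% NP-40 and pulled down overnight on streptavidin beads. Biotinylated and total AQP2 (30 μg/lane) were blotted with anti-AQP2 and quantified by densitometry as the biotinylated/total ratio. Three experiments, mean ± SD.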

Activity calls are given as the source filed them. The calls are words filed in the database; no cut-off is given here.

With `COc1cc(/C=C/C(=O)OCCCCCO[N+](=O)[O-])ccc1OC(=O)OCN1C(=O)SC(Cc2ccc(OCCN(C)c3ccccn3)cc2)C1=O` (centres undefined), the Activity with L02 worked out at 7.1%. In the case of `COC(=O)/C=C/c1ccc(OC(=O)OCN2C(=O)SC(Cc3ccc(OCCN(C)c4ccccn4)cc3)C2=O)c(OC)c1` (centres undefined), the outcome in the series with 3T3-L1 was Active.

In the case of `COc1cc(/C=C/C(=O)OCCCO[N+](=O)[O-])ccc1OC(=O)OCN1C(=O)SC(Cc2ccc(OCCN(C)c3ccccn3)cc2)C1=O` (centres undefined), the Activity in the series with L02 was determined as 9.6%. On to `COc1cc(/C=C/C(=O)OCN2C(=O)SC(Cc3ccc(OCCN(C)c4ccccn4)cc3)C2=O)ccc1OCCCCCCO[N+](=O)[O-]` (centres undefined), for which the Activity with L02 was found to be 8.5%.

Turning to `COc1cc(/C=C/C(=O)OCCCO[N+](=O)[O-])ccc1OC(=O)CCC(=O)OCN1C(=O)SC(Cc2ccc(OCCN(C)c3ccccn3)cc2)C1=O` (centres undefined), the Activity with L02 came to 10%. Regarding `COc1cc(/C=C/C(=O)OCCCCCCO[N+](=O)[O-])ccc1OC(=O)OCN1C(=O)SC(Cc2ccc(OCCN(C)c3ccccn3)cc2)C1=O` (centres undefined), the Activity with L02 was determined as 8%. Consider `COc1cc(/C=C/C(=O)OCCCCCO[N+](=O)[O-])ccc1OC(=O)CCC(=O)OCN1C(=O)SC(Cc2ccc(OCCN(C)c3ccccn3)cc2)C1=O` (centres undefined), for which, in the series with L02, the Activity came to 10.1%. The same measure, in the same setting: the same measure for `COc1cc(/C=C/C(=O)OCN2C(=O)SC(Cc3ccc(OCCN(C)c4ccccn4)cc3)C2=O)ccc1OCCCCCO[N+](=O)[O-]` (centres undefined): 7.1%. As for `COc1cc(/C=C/C(=O)OCCCCO[N+](=O)[O-])ccc1OC(=O)OCN1C(=O)SC(Cc2ccc(OCCN(C)c3ccccn3)cc2)C1=O` (centres undefined), in the series on L02, the Activity is reported as 12.2%. For the same compound, in the series on 3T3-L1, the result was Active. For `COC(=O)/C=C/c1ccc(O)c(OC)c1`, the result in the series on 3T3-L1 was Active. With `COc1cc(/C=C/C(=O)OCCCCCCO[N+](=O)[O-])ccc1OC(=O)CCC(=O)OCN1C(=O)SC(Cc2ccc(OCCN(C)c3ccccn3)cc2)C1=O` (centres undefined), the Activity in the series with L02 was 6.8%. The same measure, in the same setting: under `COc1cc(/C=C/C(=O)OCCCCO[N+](=O)[O-])ccc1OC(=O)CCC(=O)OCN1C(=O)SC(Cc2ccc(OCCN(C)c3ccccn3)cc2)C1=O` (centres undefined) stands 7.8%. As to `COc1cc(/C=C/C(=O)OCN2C(=O)SC(Cc3ccc(OCCN(C)c4ccccn4)cc3)C2=O)ccc1OCCCO[N+](=O)[O-]` (centres undefined), the Activity in the series on L02 is recorded as 11.5%. In addition, in the series on 3T3-L1, the result was inactive. Turning to `C=C[C@@]1(C)CC(=O)[C@]2(O)[C@@]3(C)[C@@H](O)CCC(C)(C)[C@@H]3[C@H](O)[C@H](OC(C)=O)[C@@]2(C)O1` [COLFORSIN], the outcome at Aquaporin-2 [1] and on Aquaporin-2 [2] was Active. As to `COc1cc(/C=C/C(=O)OCN2C(=O)SC(Cc3ccc(OCCN(C)c4ccccn4)cc3)C2=O)ccc1OCCCCO[N+](=O)[O-]` (centres undefined), the Activity in the series on L02 is recorded as 11.1%. In the series with 3T3-L1, the result was inactive.

The record behind these values is ChEMBL document CHEMBL4325910, “Design and synthesis of rosiglitazone-ferulic acid-nitric oxide donor trihybrids for improving glucose tolerance” (Eur J Med Chem, 2019).
